The source made the active and inactive calls. No cut-off for these calls is given here.

Data set [1] concerns the target T1, Metabotropic glutamate receptor 2 (Homo sapiens, UniProt Q14416). The data set can be described thus: Positive allosteric modulation of human metabotropic glutamate receptor 2 expressed in CHOK1 cell membranes assessed as increase in glutamate-induced [35S]GTPgammaS binding preincubated for 30 mins followed by [35S]GTPgammaS addition measured after 30 mins by Topcount scintillation counting method. The format is functional. In general terms: Binding of GTPγS marks nucleotide exchange on a G protein.
Target sequence in this assay (Q14416 whole entry): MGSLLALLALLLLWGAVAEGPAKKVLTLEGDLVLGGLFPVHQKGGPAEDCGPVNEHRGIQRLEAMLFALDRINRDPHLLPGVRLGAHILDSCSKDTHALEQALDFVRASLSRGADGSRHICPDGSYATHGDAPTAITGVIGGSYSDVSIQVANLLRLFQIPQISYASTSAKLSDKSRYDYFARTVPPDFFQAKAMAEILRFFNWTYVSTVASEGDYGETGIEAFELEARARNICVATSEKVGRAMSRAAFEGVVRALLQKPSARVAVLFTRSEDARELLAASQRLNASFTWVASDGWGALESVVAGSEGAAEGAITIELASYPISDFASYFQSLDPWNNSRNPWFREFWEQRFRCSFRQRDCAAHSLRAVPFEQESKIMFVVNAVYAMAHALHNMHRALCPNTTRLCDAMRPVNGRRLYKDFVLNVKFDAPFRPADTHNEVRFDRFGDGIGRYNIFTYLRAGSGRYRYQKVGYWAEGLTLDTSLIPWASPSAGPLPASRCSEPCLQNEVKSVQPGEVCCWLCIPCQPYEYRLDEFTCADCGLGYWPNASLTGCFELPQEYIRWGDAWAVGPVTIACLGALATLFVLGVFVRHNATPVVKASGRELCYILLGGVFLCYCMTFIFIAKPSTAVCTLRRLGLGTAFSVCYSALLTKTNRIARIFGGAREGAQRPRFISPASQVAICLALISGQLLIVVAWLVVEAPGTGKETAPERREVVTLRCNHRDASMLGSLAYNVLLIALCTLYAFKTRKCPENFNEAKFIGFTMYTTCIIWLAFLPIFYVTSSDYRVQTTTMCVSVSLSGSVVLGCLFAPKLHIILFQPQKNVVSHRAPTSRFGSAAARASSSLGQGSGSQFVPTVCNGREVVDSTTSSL

Data set [2] deals with T1, Metabotropic glutamate receptor 2. Description: Binding affinity to human metabotropic glutamate receptor 2 expressed in CHOK1 cell membranes by scintillation proximity assay.
Target sequence in this assay (Q14416 whole entry): as above
For data set [3] the target is unchanged. Description: Displacement of [3H]JNJ-46281222 from human metabotropic glutamate receptor 2 expressed in CHOK1 cell membranes assessed as dissociation rate constant measured every 30 sec for 120 mins by scintillation proximity assay. Put shortly: (§1)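 For the SPA competition association, CHO-K1_hmGlu2 membranes (20 µg) were pre-coupled 30 min to WGA SPA beads, then mixed with 6 nM [3H]JNJ-46281222, competitor and 1 mM glutamate. Counts were read every 30 s for 120 min at 28°C.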
Target sequence in this assay (Q14416 19-872 limits assumed): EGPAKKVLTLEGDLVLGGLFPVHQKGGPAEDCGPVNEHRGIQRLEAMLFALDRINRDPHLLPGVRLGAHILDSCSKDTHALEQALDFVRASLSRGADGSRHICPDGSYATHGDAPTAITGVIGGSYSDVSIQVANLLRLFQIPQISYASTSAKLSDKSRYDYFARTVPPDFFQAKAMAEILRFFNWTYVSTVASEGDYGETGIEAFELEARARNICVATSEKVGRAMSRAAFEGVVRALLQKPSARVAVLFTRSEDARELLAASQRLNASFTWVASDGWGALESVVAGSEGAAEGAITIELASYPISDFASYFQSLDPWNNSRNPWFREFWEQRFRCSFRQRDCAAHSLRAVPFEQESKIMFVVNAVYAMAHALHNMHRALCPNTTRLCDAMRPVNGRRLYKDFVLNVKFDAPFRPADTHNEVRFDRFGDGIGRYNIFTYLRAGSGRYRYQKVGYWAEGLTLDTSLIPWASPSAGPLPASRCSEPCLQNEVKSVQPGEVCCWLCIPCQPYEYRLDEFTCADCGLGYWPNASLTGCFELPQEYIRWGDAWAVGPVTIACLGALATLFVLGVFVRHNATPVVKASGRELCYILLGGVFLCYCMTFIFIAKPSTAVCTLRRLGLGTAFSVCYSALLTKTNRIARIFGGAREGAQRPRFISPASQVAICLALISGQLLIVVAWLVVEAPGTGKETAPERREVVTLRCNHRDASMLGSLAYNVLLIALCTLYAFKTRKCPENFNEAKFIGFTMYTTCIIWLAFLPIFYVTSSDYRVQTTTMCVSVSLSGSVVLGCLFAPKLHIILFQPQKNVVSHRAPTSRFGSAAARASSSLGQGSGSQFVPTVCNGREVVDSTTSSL

Data set [4] has as its system Rattus norvegicus. Description: In vivo positive allosteric modulation of metabotropic glutamate receptor 2 in Sprague-Dawley rat assessed as reduction in REM at 10 mg/kg, po measured for 24 consecutive 5 mins period. The format is functional, organism-based. Put shortly: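 Sprague-Dawley rats (n=8 per group) received single oral doses of 1, 3 or 10 mg/kg or 20% CD vehicle. REM sleep was scored in 24 consecutive 5-min bins over the first 2 h. Comparison was by mixed-model ANOVA.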

The target in data set [5] is T1, Metabotropic glutamate receptor 2. The data set can be described thus: Displacement of [3H]JNJ-46281222 from human metabotropic glutamate receptor 2 expressed in CHOK1 cell membranes assessed as residence time measured every 30 sec for 120 mins by scintillation proximity assay. Put shortly:
as §1
Target sequence in this assay (Q14416 19-872 limits assumed): as above
On the technique in general: Displacement assays read how much labelled ligand stays bound in the presence of the test substance.

Data set [6] concerns Rattus norvegicus. The data set can be described thus: Effect on total sleep in Sprague-Dawley rat at 1 to 10 mg/kg, po measured for 2 hrs. The class given is ADME, organism-based. Conditions: in vivo.
The target in data set [7] is T1, Metabotropic glutamate receptor 2. The data set can be described thus: Displacement of [3H]-JNJ46281222 from human metabotropic glutamate receptor 2 expressed in CHOK1 cell membranes after 60 mins by microbeta counting analysis.
Target sequence in this assay (Q14416 whole entry): as the sequence (Q14416 whole entry) above
The target is the same in data set [8]. The data set can be described thus: Displacement of [3H]JNJ-46281222 from human metabotropic glutamate receptor 2 expressed in CHOK1 cell membranes assessed as association rate constant measured every 30 sec for 120 mins by scintillation proximity assay. Put shortly: as §1
Target sequence in this assay (Q14416 19-872 limits assumed): as the sequence (Q14416 19-872 limits assumed) above
For the next data set, the system named is Brain. Description: Unbound concentration in Sprague-Dawley rat brain at 10 mg/kg, po measured after 1 hr. The format is ADME, organism-based. The settings on record: in vivo.
Data set [9] deals with T1, Metabotropic glutamate receptor 2. Description: Positive allosteric modulation of human metabotropic glutamate receptor 2 expressed in CHOK1 cells assessed as cellular impedance at 600 nM incubated for 5mins followed by compound washout in presence of endogenous glutamate levels by RTCA. The format is cell-based.
Target sequence in this assay (Q14416 19-872 limits assumed): as above
The target of data set [10] is Metabotropic glutamate receptor 6 (Rattus norvegicus) (UniProt P35349). The data set can be described thus: Agonist activity at rat metabotropic glutamate receptor 6 expressed in CHO cell membranes assessed as increase in [35S]GTPgammaS binding preincubated for 30 mins followed by [35S]GTPgammaS addition measured after 30 mins by Topcount scintillation counting method. The class given is functional.

Data set [11] addresses Metabotropic glutamate receptor 5 (Homo sapiens) (UniProt P41594). Description: Agonist activity at human metabotropic glutamate receptor 5 expressed in HEK293 cells assessed as induction of Ca2+ internalization after 1 hr by fluo-4-AM dye based fluorescence assay. The format is functional, cell-based.
For data set [12], the target named is Metabotropic glutamate receptor 7 (Homo sapiens) (UniProt Q14831). The data set can be described thus: Agonist activity at human metabotropic glutamate receptor 7 expressed in HEK293 cells assessed as induction of Ca2+ internalization after 1 hr by fluo-4-AM dye based fluorescence assay. The class given is functional, cell-based.
Data set [13] addresses Metabotropic glutamate receptor 1 (Homo sapiens) (UniProt Q13255). The data set can be described thus: Agonist activity at human metabotropic glutamate receptor 1 expressed in HEK293 cells assessed as induction of Ca2+ internalization after 1 hr by fluo-4-AM dye based fluorescence assay. The class given is functional, cell-based.
Data set [14] has as its target Metabotropic glutamate receptor 3 (Homo sapiens) (UniProt Q14832). The data set can be described thus: Antagonist activity at human metabotropic glutamate receptor 3 expressed in HEK293 cells assessed as inhibition of glutamate-induced Ca2+ internalization after 1 hr by fluo-4-AM dye based fluorescence assay. The format is functional, cell-based.
Data set [15] has as its target Metabotropic glutamate receptor 5 (Homo sapiens) (UniProt P41594). Description: Positive allosteric modulation of human metabotropic glutamate receptor 5 expressed in HEK293 cells assessed as induction of Ca2+ […] after 1 hr in the presence of glutamate by fluo-4-AM dye based fluorescence assay. The class given is functional, cell-based.
Data set [16] deals with Metabotropic glutamate receptor 1 (Homo sapiens) (UniProt Q13255). Description: Antagonist activity at human metabotropic glutamate receptor 1 expressed in HEK293 cells assessed as inhibition of glutamate-induced Ca2+ internalization after 1 hr by fluo-4-AM dye based fluorescence assay. The class given is functional, cell-based.
The target of data set [17] is Metabotropic glutamate receptor 4 (Homo sapiens) (UniProt Q14833). The data set can be described thus: Antagonist activity at human metabotropic glutamate receptor 4 assessed as inhibition of glutamate-induced [35S]GTPgammaS binding preincubated for 30 mins followed by [35S]GTPgammaS addition measured after 30 mins by Topcount scintillation counting method. The class given is functional.

The target of data set [18] is Metabotropic glutamate receptor 7 (Homo sapiens) (UniProt Q14831). The data set can be described thus: Antagonist activity at human metabotropic glutamate receptor 7 expressed in HEK293 cells assessed as inhibition of glutamate-induced Ca2+ internalization after 1 hr by fluo-4-AM dye based fluorescence assay. The class given is functional, cell-based.
The target of data set [19] is Metabotropic glutamate receptor 4 (Homo sapiens) (UniProt Q14833). Description: Agonist activity at human metabotropic glutamate receptor 4 assessed as increase in [35S]GTPgammaS binding preincubated for 30 mins followed by [35S]GTPgammaS addition measured after 30 mins by Topcount scintillation counting method. The class given is functional.
Data set [20] has as its target Metabotropic glutamate receptor 8 (Homo sapiens) (UniProt O00222). The data set can be described thus: Agonist activity at human metabotropic glutamate receptor 8 expressed in HEK293 cells assessed as induction of Ca2+ internalization after 1 hr by fluo-4-AM dye based fluorescence assay. The format is functional, cell-based.
For data set [21], the target named is T1, Metabotropic glutamate receptor 2. The data set can be described thus: Positive allosteric modulation of human metabotropic glutamate receptor 2 expressed in CHOK1 cells assessed as cellular impedance measured for 20 mins with 15 sec time interval followed by 40 mins with 5 mins time interval and subsequently measured with 15 mins time interval in presence of endogenous glutamate levels by RTCA. The class given is cell-based. Put shortly: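 Whole-cell impedance (Cell Index) in CHO-K1_hmGlu2 cells, 40,000/well, 18 h at 37°C before compound addition. Endogenous glutamate was about 90 µM. […] Three experiments in duplicate.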
Target sequence in this assay (Q14416 whole entry): as the sequence (Q14416 whole entry) above

Data set [22] deals with Metabotropic glutamate receptor 3 (Homo sapiens) (UniProt Q14832). The data set can be described thus: Agonist activity at human metabotropic glutamate receptor 3 expressed in HEK293 cells assessed as induction of Ca2+ internalization after 1 hr by fluo-4-AM dye based fluorescence assay. The format is functional, cell-based.
In data set [23] the target is T1, Metabotropic glutamate receptor 2. The data set can be described thus: Positive allosteric modulation of human metabotropic glutamate receptor 2 expressed in CHOK1 cells assessed as cellular impedance response by label-free xCELLigence assay.
Target sequence in this assay (Q14416 19-872 limits assumed): as the sequence (Q14416 19-872 limits assumed) above
Data set [24] has as its target Metabotropic glutamate receptor 6 (Rattus norvegicus) (UniProt P35349). The data set can be described thus: Antagonist activity at rat metabotropic glutamate receptor 6 expressed in CHO cell membranes assessed as inhibition of glutamate-induced [35S]GTPgammaS binding preincubated for 30 mins followed by [35S]GTPgammaS addition measured after 30 mins by Topcount scintillation counting method. The class given is functional.

In data set [25] the target is Metabotropic glutamate receptor 8 (Homo sapiens) (UniProt O00222). Description: Antagonist activity at human metabotropic glutamate receptor 8 expressed in HEK293 cells assessed as inhibition of glutamate-induced Ca2+ internalization after 1 hr by fluo-4-AM dye based fluorescence assay. The format is functional, cell-based.
Data set [26] concerns the target Metabotropic glutamate receptor 5 (Homo sapiens) (UniProt P41594). The data set can be described thus: Antagonist activity at human metabotropic glutamate receptor 5 expressed in HEK293 cells assessed as inhibition of glutamate-induced Ca2+ internalization after 1 hr by fluo-4-AM dye based fluorescence assay. The format is functional, cell-based.
The target in data set [27] is T1, Metabotropic glutamate receptor 2. Description: Positive allosteric modulation of human metabotropic glutamate receptor 2 expressed in CHOK1 cells assessed as cellular impedance at 60 nM incubated for 5mins followed by compound washout in presence of endogenous glutamate levels by RTCA. The class given is cell-based.
Target sequence in this assay (Q14416 19-872 limits assumed): as above
The test system of a further data set is CHO-K1. The data set can be described thus: Effect on cellular impedance in CHOK1 cells up to 1 uM measured for 20 mins with 15 sec time interval followed by 40 mins with 5 mins time interval and subsequently measured with 15 mins time interval by RTCA. The format is functional, cell-based. Conditions: Cricetulus griseus. Put shortly:
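xCELLigence impedance used 40,000 cells/well of wild-type CHO-K1 or CHO-K1_hmGlu2, rested 30 min at room temperature, then 18 h at 37°C, 5% CO2. Cells got 100 nM or 1 µM compound. Reads: every 15 s for 20 min, 5 min for 40 min, then 15 min. Baseline-corrected; three repeats in duplicate.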

Data set [28] concerns the target T1, Metabotropic glutamate receptor 2. Description: Positive allosteric modulation of human metabotropic glutamate receptor 2 expressed in CHOK1 cells assessed as cellular impedance at 200 nM incubated for 5mins followed by compound washout in presence of endogenous glutamate levels by RTCA. The format is cell-based.

Metabotropic glutamate receptor 5 (Homo sapiens), sequence (P41594 21-1212 limits assumed): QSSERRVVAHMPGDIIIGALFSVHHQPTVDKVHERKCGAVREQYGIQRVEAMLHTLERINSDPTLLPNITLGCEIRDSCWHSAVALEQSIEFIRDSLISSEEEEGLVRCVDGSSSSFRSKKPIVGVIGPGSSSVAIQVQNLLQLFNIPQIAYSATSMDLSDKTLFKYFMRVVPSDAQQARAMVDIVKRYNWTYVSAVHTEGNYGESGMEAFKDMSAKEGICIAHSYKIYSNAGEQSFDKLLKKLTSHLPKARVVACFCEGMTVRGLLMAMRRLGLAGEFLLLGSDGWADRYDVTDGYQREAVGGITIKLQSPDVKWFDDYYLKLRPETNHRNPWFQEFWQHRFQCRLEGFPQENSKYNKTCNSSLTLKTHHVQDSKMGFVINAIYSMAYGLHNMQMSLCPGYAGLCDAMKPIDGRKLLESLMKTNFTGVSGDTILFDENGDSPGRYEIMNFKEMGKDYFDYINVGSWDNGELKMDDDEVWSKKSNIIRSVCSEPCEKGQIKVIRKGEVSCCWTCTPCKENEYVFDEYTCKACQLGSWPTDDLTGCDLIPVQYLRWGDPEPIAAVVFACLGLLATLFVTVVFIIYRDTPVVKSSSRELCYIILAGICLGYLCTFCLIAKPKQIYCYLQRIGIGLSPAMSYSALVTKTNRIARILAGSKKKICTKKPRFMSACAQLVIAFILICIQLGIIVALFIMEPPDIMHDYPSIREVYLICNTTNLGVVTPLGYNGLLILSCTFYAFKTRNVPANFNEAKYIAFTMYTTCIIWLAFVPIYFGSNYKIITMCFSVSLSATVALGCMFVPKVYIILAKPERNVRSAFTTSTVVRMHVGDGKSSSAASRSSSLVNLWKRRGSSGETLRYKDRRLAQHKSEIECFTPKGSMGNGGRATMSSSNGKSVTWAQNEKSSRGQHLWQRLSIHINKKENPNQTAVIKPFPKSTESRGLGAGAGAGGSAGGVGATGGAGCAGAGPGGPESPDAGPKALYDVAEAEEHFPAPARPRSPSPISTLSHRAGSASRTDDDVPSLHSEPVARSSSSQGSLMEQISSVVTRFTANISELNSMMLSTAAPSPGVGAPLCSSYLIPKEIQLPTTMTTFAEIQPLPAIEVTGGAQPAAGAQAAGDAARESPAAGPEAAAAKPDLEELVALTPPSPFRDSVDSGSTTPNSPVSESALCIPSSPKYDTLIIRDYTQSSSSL
Metabotropic glutamate receptor 8 (Homo sapiens), sequence (O00222 whole entry): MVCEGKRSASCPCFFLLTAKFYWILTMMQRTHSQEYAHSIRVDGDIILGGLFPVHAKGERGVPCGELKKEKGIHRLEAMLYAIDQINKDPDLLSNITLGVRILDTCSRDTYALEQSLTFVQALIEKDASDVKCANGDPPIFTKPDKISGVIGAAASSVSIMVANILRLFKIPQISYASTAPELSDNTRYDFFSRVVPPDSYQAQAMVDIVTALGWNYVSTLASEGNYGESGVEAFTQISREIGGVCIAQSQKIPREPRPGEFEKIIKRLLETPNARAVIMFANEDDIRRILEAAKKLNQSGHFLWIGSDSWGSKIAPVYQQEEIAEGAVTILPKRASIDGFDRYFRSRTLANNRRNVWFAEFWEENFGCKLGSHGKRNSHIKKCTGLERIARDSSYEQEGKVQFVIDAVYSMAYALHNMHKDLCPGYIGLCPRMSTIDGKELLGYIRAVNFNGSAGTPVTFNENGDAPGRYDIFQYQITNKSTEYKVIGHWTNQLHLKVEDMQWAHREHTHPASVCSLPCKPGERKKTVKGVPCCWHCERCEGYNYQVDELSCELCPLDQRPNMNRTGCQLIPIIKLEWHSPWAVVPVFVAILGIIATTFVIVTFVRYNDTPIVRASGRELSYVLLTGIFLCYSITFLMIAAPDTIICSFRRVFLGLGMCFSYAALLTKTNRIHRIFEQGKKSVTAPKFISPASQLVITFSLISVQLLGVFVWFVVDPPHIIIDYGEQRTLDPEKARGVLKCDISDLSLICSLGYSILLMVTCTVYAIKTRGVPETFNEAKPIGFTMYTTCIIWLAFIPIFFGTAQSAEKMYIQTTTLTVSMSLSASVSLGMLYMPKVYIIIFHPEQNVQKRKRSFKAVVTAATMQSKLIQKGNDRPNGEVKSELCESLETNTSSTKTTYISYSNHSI
Metabotropic glutamate receptor 3 (Homo sapiens), sequence (Q14832 23-879 limits assumed): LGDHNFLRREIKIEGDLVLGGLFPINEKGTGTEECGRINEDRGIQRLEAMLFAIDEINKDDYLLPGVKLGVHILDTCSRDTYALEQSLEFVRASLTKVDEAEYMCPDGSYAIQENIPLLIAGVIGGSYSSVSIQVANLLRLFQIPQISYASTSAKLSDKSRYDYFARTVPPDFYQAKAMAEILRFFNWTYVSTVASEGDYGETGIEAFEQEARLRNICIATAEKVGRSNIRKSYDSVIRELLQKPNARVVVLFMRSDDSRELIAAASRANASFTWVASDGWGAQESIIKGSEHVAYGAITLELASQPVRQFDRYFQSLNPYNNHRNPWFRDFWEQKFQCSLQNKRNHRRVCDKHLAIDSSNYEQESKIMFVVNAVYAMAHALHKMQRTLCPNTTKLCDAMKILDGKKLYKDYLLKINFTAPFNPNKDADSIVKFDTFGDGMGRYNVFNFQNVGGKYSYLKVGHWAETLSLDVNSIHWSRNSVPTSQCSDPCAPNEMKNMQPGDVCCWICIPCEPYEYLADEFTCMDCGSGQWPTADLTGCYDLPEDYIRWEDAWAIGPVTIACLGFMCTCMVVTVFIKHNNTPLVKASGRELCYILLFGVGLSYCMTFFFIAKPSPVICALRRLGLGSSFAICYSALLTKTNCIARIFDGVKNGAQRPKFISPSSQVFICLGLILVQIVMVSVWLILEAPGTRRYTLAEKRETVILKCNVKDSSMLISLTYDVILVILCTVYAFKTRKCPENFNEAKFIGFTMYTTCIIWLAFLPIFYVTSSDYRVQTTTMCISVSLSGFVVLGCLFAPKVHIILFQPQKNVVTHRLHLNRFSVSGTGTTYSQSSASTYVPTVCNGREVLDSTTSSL

The EC50 is the concentration at which the effect is half-maximal. As a reminder, the Kd is the equilibrium constant for the complex coming apart. The low end stands for tighter binding, the high end for weaker binding. For orientation: Ki means the equilibrium dissociation constant of an inhibitor or competing ligand from its target. Low readings indicate tighter binding, high ones weaker binding. For `Cc1ccc(Oc2ccc(-c3ccn4c(CC5CC5)nnc4c3C(F)(F)F)cc2F)c(C)n1`, the EC50 in data set [1] was 8.71 nM. Moreover, the affinity in [2], expressed as Kd, was 2.5 nM. Moreover, the K in data set [3] turned out to be 0.033 min⁻¹; in [8], 1.3 ×10⁷ /M/min. The outcome in the data set on Rattus norvegicus [4] was Active. Besides, in data set [5], the TIME stood at 0.502 h. Besides, the Activity entry with Rattus norvegicus [6] is reported as “Non-Toxic”. This molecule had a Ki in data set [7] of 2.57 nM. For the same molecule, the “Drug uptake(free)” value with Brain worked out at 5 ng/g.
The EC80 is the concentration at which the effect reaches the 80% level. As for `FC(F)(F)c1c(-c2ccc(OC3CCOCC3)c(Cl)c2)ccn2c(CC3CC3)nnc12`, the outcome in [9], in data set [10], in [11], in data set [12], in data set [13] and in [15] was inactive. Also, the outcome in [19], in data set [20] and in [22] was inactive. The EC50 is 38 nM in data set [1] and 89.1 nM in data set [21]. The Kd in data set [2] amounted to 12.3 nM. The inhibition entry in data set [14], in data set [16], in data set [17], in data set [18], in [24] and in data set [25] was “inactive” each time. For the same molecule, in [26], the inhibition entry was “inactive”. Further, the results for the K in data set [3] and in data set [8] were 0.241 min⁻¹ and 2 ×10⁷ /M/min, respectively. Moreover, the TIME in data set [5] was found to be 0.0683 h. The concentration for an effect of 80% (EC80) in data set [23] was found to be 600 nM. Also, the Ki in data set [7] is 5.25 nM.
Turning to `O[C@]1(C2CC2)CC[C@H](Nc2ccc(-c3ccn4c(CC5CC5)nnc4c3C(F)(F)F)cc2Cl)CC1`, the EC50 is 1.12 nM in data set [1] and 11.2 nM in data set [21]. Moreover, the Kd in data set [2] turned out to be 1.5 nM. Also, the K in [3] stood at 0.02 min⁻¹; in data set [8], 1.4 ×10⁷ /M/min. For the same molecule, in [5], the TIME was 0.825 h. The EC80 in [23] worked out at 60 nM. Moreover, the outcome in [27] was Active. Moreover, the Ki in [7] was 0.891 nM.
Take `Fc1cc(-c2ccn3c(CC4CC4)nnc3c2C(F)(F)F)ccc1Oc1ccnc(C2CC2)c1`: the EC50 in data set [1] was 18.6 nM. The Kd in data set [2] is 8.6 nM. Moreover, the K amounted to 0.189 min⁻¹ in [3] and 2.2 ×10⁷ /M/min in data set [8]. Moreover, in the data set on Rattus norvegicus [4], the outcome was Active. For the same molecule, the TIME in [5] came to 0.0883 h. Also, the Activity entry in the data set on Rattus norvegicus [6] is on record as “Non-Toxic”. The molecule also had a Ki in [7] of 3.63 nM. The “Drug uptake(free)” value with Brain is listed as 3.5 ng/g.
Regarding `FC(F)(F)c1c(CN2CCC(c3ccccc3)CC2)ccn2c(CC3CC3)nnc12`, the outcome with CHO-K1 was inactive.
As for `FC(F)(F)c1c(-c2ccc(NC3CCOCC3)c(Cl)c2)ccn2c(CC3CC3)nnc12`, the EC50 in [1] and in data set [21] was 18.6 nM in each case. In data set [2], this molecule displayed a Kd of 3.8 nM. The K was 0.067 min⁻¹ in data set [3] and 1.8 ×10⁷ /M/min in data set [8]. In addition, the TIME in data set [5] worked out at 0.25 h. The EC80 in data set [23] stood at 200 nM. For the same molecule, the affinity in data set [7] corresponds to a Ki of 5.01 nM. Besides, the outcome in [28] was inactive.

Source of the values: ChEMBL document CHEMBL4038323, “Discovery and Kinetic Profiling of 7-Aryl-1,2,4-triazolo[4,3-a]pyridines: Positive Allosteric Modulators of the Metabotropic Glutamate Receptor 2” (J Med Chem, 2017).
